The subject of one assay is Plasmodium falciparum. Put plainly: Inhibitory concentration against Plasmodium falciparum […]. The class given is functional, organism-based. Particulars: FcB1/Columbia.
Assay [1] has as its target T1, Glutathione reductase, mitochondrial (Homo sapiens, UniProt P00390).
T1 sequence (P00390 whole entry): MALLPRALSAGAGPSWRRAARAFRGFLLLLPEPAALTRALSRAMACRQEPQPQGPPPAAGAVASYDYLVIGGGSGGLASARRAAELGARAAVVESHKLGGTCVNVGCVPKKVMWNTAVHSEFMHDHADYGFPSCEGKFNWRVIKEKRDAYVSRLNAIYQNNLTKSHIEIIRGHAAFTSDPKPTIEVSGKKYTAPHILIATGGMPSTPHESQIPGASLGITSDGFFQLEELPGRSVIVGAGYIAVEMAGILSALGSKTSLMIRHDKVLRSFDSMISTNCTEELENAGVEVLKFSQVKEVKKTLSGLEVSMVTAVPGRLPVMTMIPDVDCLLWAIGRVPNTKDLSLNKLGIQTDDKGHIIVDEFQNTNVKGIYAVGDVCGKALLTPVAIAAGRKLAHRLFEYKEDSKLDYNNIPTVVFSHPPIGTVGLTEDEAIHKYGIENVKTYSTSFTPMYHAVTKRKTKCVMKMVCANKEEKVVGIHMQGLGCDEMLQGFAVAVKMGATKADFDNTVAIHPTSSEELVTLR
Put plainly: Inhibitory concentration against human glutathione reductase. A digest of the protocol: (§1)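 Recombinant GR (human or P. falciparum) in 100 mM potassium phosphate pH 7.0, 200 mM KCl, 100 μM NADPH, 1 mM GSSG, with 1% final DMSO. Started with 8 milliunits of enzyme. Initial rates of NADPH oxidation read at 340 nm. […] A second set of standard assays used 200 μM GSSG.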

The target in the next assay is Glutathione reductase (Plasmodium falciparum 3D7, UniProt O15770). Briefly: Inhibitory concentration against Plasmodium falciparum glutathione reductase. A digest of the protocol:
as §1

The target of assay [2] is T1, Glutathione reductase, mitochondrial. Put plainly: Inhibitory concentration against human glutathione reductase in the presence of 200 uM exogenous NADP.
The target is the same in assay [3]. Briefly: Inhibitory concentration against human glutathione reductase in the absence of glucose-6-phosphate dehydrogenase (G6PDH). In a few lines: as §1
Assay [4] deals with Glutathione reductase (Plasmodium falciparum) (UniProt Q94655). Put plainly: Inhibitory concentration against Plasmodium falciparum glutathione reductase.
Chain of Glutathione reductase (Plasmodium falciparum) (Q94655 whole entry, looked up): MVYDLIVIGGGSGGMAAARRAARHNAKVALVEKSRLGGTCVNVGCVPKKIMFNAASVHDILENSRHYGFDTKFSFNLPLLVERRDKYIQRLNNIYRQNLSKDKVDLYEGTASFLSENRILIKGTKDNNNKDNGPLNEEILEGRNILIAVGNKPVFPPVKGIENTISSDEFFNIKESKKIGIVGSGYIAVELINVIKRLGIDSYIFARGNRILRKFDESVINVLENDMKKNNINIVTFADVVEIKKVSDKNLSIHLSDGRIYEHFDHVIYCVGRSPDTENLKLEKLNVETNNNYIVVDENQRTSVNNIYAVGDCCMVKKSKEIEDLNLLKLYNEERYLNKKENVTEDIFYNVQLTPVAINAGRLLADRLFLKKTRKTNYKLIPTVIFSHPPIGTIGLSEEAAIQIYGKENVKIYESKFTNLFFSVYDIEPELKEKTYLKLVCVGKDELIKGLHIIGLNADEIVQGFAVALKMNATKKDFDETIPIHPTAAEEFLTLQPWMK
Assay [5] deals with T1, Glutathione reductase, mitochondrial. Briefly: Inhibitory concentration against human glutathione reductase (In presence of NADPH).
Assay [6] has the same target. Put plainly: Inhibitory concentration against human glutathione reductase (In presence of glutathione disulfide).

pIC50, pKi: −log10 of the molar value. Where “and” joins values, the source holds several entries; their conditions need not be identical. Equal entries are not always repeated.

Chain of Glutathione reductase (O15770 whole entry): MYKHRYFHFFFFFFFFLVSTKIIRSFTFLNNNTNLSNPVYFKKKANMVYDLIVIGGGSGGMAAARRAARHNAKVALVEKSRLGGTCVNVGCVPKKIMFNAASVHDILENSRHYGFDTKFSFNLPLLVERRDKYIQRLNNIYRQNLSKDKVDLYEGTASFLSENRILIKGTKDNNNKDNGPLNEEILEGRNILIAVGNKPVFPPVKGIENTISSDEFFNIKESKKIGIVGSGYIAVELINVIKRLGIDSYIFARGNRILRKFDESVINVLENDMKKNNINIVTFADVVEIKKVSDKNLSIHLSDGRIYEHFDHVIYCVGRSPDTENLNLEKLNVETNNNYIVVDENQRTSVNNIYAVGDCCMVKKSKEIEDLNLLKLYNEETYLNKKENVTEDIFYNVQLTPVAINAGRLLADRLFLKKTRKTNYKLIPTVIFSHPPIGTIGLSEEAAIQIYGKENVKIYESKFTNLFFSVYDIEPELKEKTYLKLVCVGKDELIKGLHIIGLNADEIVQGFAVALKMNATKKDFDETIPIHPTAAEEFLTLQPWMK

In the assay on Plasmodium falciparum, `CC1=C(CCCCCC(=O)OCCN(C)C)C(=O)c2ccccc2C1=O` showed a pIC50 of 4.90.
Take `CC1=C(CCCCCC(=O)NCCC#N)C(=O)c2ccccc2C1=O`: the pIC50 in the assay with Plasmodium falciparum was 6.00.
`CC1=C(CCCCC(=O)O)C(=O)c2ccccc2C1=O`: the pIC50 in the assay on Plasmodium falciparum is 5.40.
`CC1=C(CCCc2nnnn2CCC#N)C(=O)c2ccccc2C1=O`: the pIC50 with Plasmodium falciparum was 6.05.
In the case of `CN(C)c1ccc2nc3ccc(=[N+](C)C)cc-3sc2c1` [METHYLENE BLUE ANHYDROUS], the values for the pIC50 (in assay [1]; against Glutathione reductase) were 4.80 and 5.19, respectively.
As for `CC1=C(CCCCCC(=O)O)C(=O)c2ccccc2C1=O`, the pIC50 in assay [2] is 5.57; in assay [1] it was 5.49; in assay [3] it was 5.57 and 5.74; with Plasmodium falciparum it was 5.46; against Glutathione reductase, 5.35. Moreover, the pKi in assay [4] is 5.43; at Glutathione reductase, 5.44.
`CC1=C(CCCCCc2nnnn2CCC#N)C(=O)c2ccccc2C1=O` had a pIC50 in the assay on Plasmodium falciparum of 5.96.
In the case of `CC1=C(CCCCc2nnnn2CCC#N)C(=O)c2ccccc2C1=O`, the results for the negative logarithm of the IC50 (pIC50) (in assay [1]; in the assay on Plasmodium falciparum; at Glutathione reductase) were 4.57, 5.85 and 4.97, respectively.
Regarding `CC1=CC(=O)c2ccccc2C1=O` [MENADIONE], the negative logarithm of the Ki (pKi) in assay [5] is 4.79; in assay [6], 4.92.
The compound `CC1=C(CCCC(=O)NCCC#N)C(=O)c2ccccc2C1=O` had a pIC50 in the assay with Plasmodium falciparum of 5.74.
Consider `CC1=C(CCCCC(=O)NCCC#N)C(=O)c2ccccc2C1=O`, for which the pIC50 in assay [1] was 4.64; with Plasmodium falciparum, 5.82; at Glutathione reductase, 4.24.

A word on the pIC50: it is −log10 of the IC50, conventionally taken in molar units. Broadly, the pKi is the Ki on a negative log10 scale, so that one unit is a factor of ten.

These data come from ChEMBL document CHEMBL1138849, “5-substituted tetrazoles as bioisosteres of carboxylic acids. Bioisosterism and mechanistic studies on glutathione reductase inhibitors as antimalarials” (J Med Chem, 2004).
